A short description of assay [1]: Inhibition of bacteria KPC-2 assessed as apparent inhibition constant using nitrocefin as substrate.
A short description of assay [2]: Binding affinity to bacteria KPC-2 assessed as dissociation constant.
Assay [3] concerns Acinetobacter baumannii. The assay can be described thus: Antibacterial activity against ADC deleted Acinetobacter baumannii by broth microdilution method. It is filed as functional.
In assay [4] the test system is Acinetobacter baumannii. As to the kind of experiment: Antibacterial activity against ADC deleted Acinetobacter baumannii transfected with pWH1266 OXA-23 by broth microdilution method. In kind it is functional.
The test system of assay [5] is Pseudomonas aeruginosa. As to the kind of experiment: Synergistic antibacterial activity against Pseudomonas aeruginosa 715 assessed as cefepime MIC at 8 ug/ml by broth microdilution method. In kind it is functional. Particulars: dose 8 µg/ml.
In assay [6] the test system is Pseudomonas aeruginosa. As to the kind of experiment: Synergistic antibacterial activity against Pseudomonas aeruginosa 776 assessed as cefepime MIC at 8 ug/ml by broth microdilution method. In kind it is functional. The following applies: dose 8 µg/ml.
Assay [7] deals with Klebsiella pneumoniae. The assay can be described thus: Antibacterial activity against Klebsiella pneumoniae 901/1860 producing KPC-3 by broth microdilution method. It is filed as functional.
Assay [8] deals with Klebsiella pneumoniae. As to the kind of experiment: Antibacterial activity against Klebsiella pneumoniae 935/1884 producing KPC-3 by broth microdilution method. It is filed as functional.
The subject of assay [9] is Klebsiella pneumoniae. As to the kind of experiment: Antibacterial activity against Klebsiella pneumoniae 977/1916 producing KPC-3 by broth microdilution method. In kind it is functional.
Assay [10] deals with Klebsiella pneumoniae. The assay can be described thus: Antibacterial activity against Klebsiella pneumoniae 1084/1957 producing KPC-3 by broth microdilution method. In kind it is functional.
In assay [11] the test system is Klebsiella pneumoniae. The assay can be described thus: Antibacterial activity against Klebsiella pneumoniae 11978 producing OXA-48 by broth microdilution method. It is filed as functional.
For assay [12], the system named is Klebsiella pneumoniae. As to the kind of experiment: Antibacterial activity against Klebsiella pneumoniae CAV 1636 producing OXA-181 by broth microdilution method. It is filed as functional.
Assay [13] has as its system Klebsiella pneumoniae. The assay can be described thus: Antibacterial activity against Klebsiella pneumoniae jefferson 1773 producing OXA-181 by broth microdilution method. In kind it is functional.
Assay [14] deals with Klebsiella pneumoniae. As to the kind of experiment: Synergistic antibacterial activity against Klebsiella pneumoniae jefferson 1773 producing OXA-181 assessed as meropenem MIC at 8 ug/ml by broth microdilution method. Particulars: dose 8 µg/ml. It is filed as functional.
In assay [15] the test system is Acinetobacter baumannii. As to the kind of experiment: Antibacterial activity against Acinetobacter baumannii NCTC 13301 producing OXA-23/51 infected in sc dosed Swiss albino mouse administered 1 hr post infection and measured upto 7 days. It is filed as functional. Particulars: NCTC 13301, 168 h, time <= 7 day; for ED50: read-out: PD50. The method in brief:
(§1)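 Peritonitis model: male and female Swiss albino mice infected intraperitoneally with 3.5×10^5 to 3×10^6 CFU/mouse in 5% hog gastric mucin (lethal to untreated mice within 24 h). […] Survival followed 7 days; PD50/PD90 by probit analysis.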

Assay [16] relates to Acinetobacter baumannii. The assay can be described thus: Antibacterial activity against Acinetobacter baumannii NCTC 13303 producing OXA-26/51 infected in sc dosed Swiss albino mouse administered 1 hr post infection and measured upto 7 days. In kind it is functional. The following applies: NCTC 13303, 168 h, time <= 7 day. In short, it runs like this: as §1
The subject of assay [17] is Acinetobacter baumannii. The assay can be described thus: Antibacterial activity against Acinetobacter baumannii SL46 producing OXA-23/51 infected in sc dosed Swiss albino mouse administered 1 hr post infection and measured upto 7 days. In kind it is functional. The following applies: SL46, 168 h, time <= 7 day. In short, it runs like this:
as §1

In assay [18] the test system is Bacteria. The assay can be described thus: Inhibition of bacteria KPC-2 assessed as Koff rate using nitrocefin as substrate incubated for 30 mins.
The subject of assay [19] is Bacteria. As to the kind of experiment: Inhibition of bacteria OXA-48 assessed as Koff rate using nitrocefin as substrate incubated for 30 mins.
The test system of assay [20] is Bacteria. The assay can be described thus: Inhibition of bacteria OXA-48 assessed as half life using nitrocefin as substrate.
In assay [21] the test system is Klebsiella pneumoniae. The assay can be described thus: Antibacterial activity against Klebsiella pneumoniae 440/1360 producing KPC-2 by broth microdilution method. In kind it is functional.
For assay [22], the system named is Klebsiella pneumoniae. The assay can be described thus: Antibacterial activity against Klebsiella pneumoniae CAV 1543 producing OXA-48 by broth microdilution method. In kind it is functional.
Assay [23] relates to Klebsiella pneumoniae. As to the kind of experiment: Antibacterial activity against Klebsiella pneumoniae NY BS producing OXA-232 by broth microdilution method. It is filed as functional.
Assay [24] concerns Bacteria.
For assay [25], the system named is Pseudomonas aeruginosa. As to the kind of experiment: Antibacterial activity against Pseudomonas aeruginosa 795 by broth microdilution method. It is filed as functional.
A short description of assay [26]: Inhibition of bacteria OXA-48 assessed as apparent inhibition constant using nitrocefin as substrate.
Assay [27] in a line: Binding affinity to bacteria OXA-48 assessed as dissociation constant.
Assay [28] concerns Acinetobacter baumannii. The assay can be described thus: Synergistic antibacterial activity against Acinetobacter baumannii NCTC 13301 producing OXA-23/51 infected in sc dosed Swiss albino mouse assessed as meropenem MIC at 8 ug/ml administered 1 hr post infection and measured upto 7 days. In kind it is functional. The following applies: NCTC 13301, 168 h, dose 8 µg/ml, time <= 7 day.

For assay [29], the system named is Acinetobacter baumannii. As to the kind of experiment: Synergistic antibacterial activity against Acinetobacter baumannii NCTC 13301 producing OXA-23/51 infected in sc dosed Swiss albino mouse assessed as tigecycline MIC at 8 ug/ml administered 1 hr post infection and measured upto 7 days. It is filed as functional. Particulars: NCTC 13301, 168 h, dose 8 µg/ml, time <= 7 day.

In assay [30] the test system is Acinetobacter baumannii. As to the kind of experiment: Synergistic antibacterial activity against Acinetobacter baumannii NCTC 13301 producing OXA-23/51 infected in sc dosed Swiss albino mouse assessed as colistin MIC at 8 ug/ml administered 1 hr post infection and measured upto 7 days. Particulars: NCTC 13301, 168 h, dose 8 µg/ml, time <= 7 day. In kind it is functional.

Assay [31] deals with Acinetobacter baumannii. The assay can be described thus: Synergistic antibacterial activity against Acinetobacter baumannii NCTC 13303 producing OXA-26/51 infected in sc dosed Swiss albino mouse assessed as cefepime MIC at 8 ug/ml administered 1 hr post infection and measured upto 7 days. It is filed as functional. Particulars: NCTC 13303, 168 h, dose 8 µg/ml, time <= 7 day.

Assay [32] concerns Acinetobacter baumannii. As to the kind of experiment: Synergistic antibacterial activity against Acinetobacter baumannii NCTC 13303 producing OXA-26/51 infected in sc dosed Swiss albino mouse assessed as meropenem MIC at 8 ug/ml administered […] post infection and measured upto 7 days. In kind it is functional. The following applies: NCTC 13303, 168 h, dose 8 µg/ml, time <= 7 day.

Assay [33] relates to Acinetobacter baumannii. The assay can be described thus: Synergistic antibacterial activity against Acinetobacter baumannii NCTC 13303 producing OXA-26/51 infected in sc dosed Swiss albino mouse assessed as tigecycline MIC at 8 ug/ml administered […] post infection and measured upto 7 days. In kind it is functional. Particulars: NCTC 13303, 168 h, dose 8 µg/ml, time <= 7 day.

The test system of assay [34] is Acinetobacter baumannii. As to the kind of experiment: Synergistic antibacterial activity against Acinetobacter baumannii NCTC 13303 producing OXA-26/51 infected in sc dosed Swiss albino mouse assessed as colistin MIC at 8 ug/ml administered […] post infection and measured upto 7 days. In kind it is functional. Particulars: NCTC 13303, 168 h, dose 8 µg/ml, time <= 7 day.

Assay [35] has as its system Acinetobacter baumannii. As to the kind of experiment: Synergistic antibacterial activity against Acinetobacter baumannii SL46 producing OXA-23/51 infected in sc dosed Swiss albino mouse assessed as cefepime MIC at 8 ug/ml administered 1 hr post infection and measured upto 7 days. The following applies: SL46, 168 h, dose 8 µg/ml, time <= 7 day. It is filed as functional.

The subject of assay [36] is Acinetobacter baumannii. The assay can be described thus: Synergistic antibacterial activity against Acinetobacter baumannii SL46 producing OXA-23/51 infected in sc dosed Swiss albino mouse assessed as meropenem MIC at 8 ug/ml administered 2 hrs post infection and measured upto 7 days. The following applies: SL46, 168 h, dose 8 µg/ml, time <= 7 day. It is filed as functional.

Assay [37] relates to Acinetobacter baumannii. As to the kind of experiment: Antibacterial activity against Acinetobacter baumannii SL46 producing OXA-23/51 infected in sc dosed Swiss albino mouse administered 1 hr post infection and measured upto 7 days. Particulars: SL46, 168 h.
The test system of assay [38] is Acinetobacter baumannii. As to the kind of experiment: Antibacterial activity against Acinetobacter baumannii NCTC 13303 producing OXA-26/51 infected in sc dosed Swiss albino mouse administered 1 hr post infection and measured upto 7 days. The following applies: NCTC 13303, 168 h.

Results on five compounds are retold here after ChEMBL document CHEMBL5247575 (J Med Chem, 2018).

Each structure is given as a SMILES string. Converted amounts (≈) assume the structure as drawn. A value given as a limit tells only on which side of the number the result lay.

On to `O=C(NNC(=O)[C@@H]1CC[C@@H]2CN1C(=O)N2OS(=O)(=O)O)[C@@H]1CCNC1`, for which the Ki in assay [1] turned out to be 7.8 µM. For the same compound, the dissociation constant (Kd) in assay [2] was found to be 0.04 µM. In addition, the MIC was found to be 16 µg/mL (≈ 42.4 µM) with Acinetobacter baumannii [3], 16 µg/mL (≈ 42.4 µM) against Acinetobacter baumannii [4], 0.25 µg/mL in the assay on Pseudomonas aeruginosa [5] and 0.25 µg/mL in the assay on Pseudomonas aeruginosa [6].
As to `O=C(NNC(=O)[C@@H]1CC[C@@H]2CN1C(=O)N2OS(=O)(=O)O)[C@@H]1CCCNC1` [ZIDEBACTAM], in [1], the Ki is 4.5 µM. For the same compound, the dissociation constant Kd in assay [2] came out at 0.043 µM. Moreover, the MIC with Klebsiella pneumoniae [7], with Klebsiella pneumoniae [8], with Klebsiella pneumoniae [9], against Klebsiella pneumoniae [10], with Klebsiella pneumoniae [11] and with Klebsiella pneumoniae [12] was over 16 µg/mL throughout. In addition, the MIC against Klebsiella pneumoniae [13] was over 16 µg/mL; in the assay on Pseudomonas aeruginosa [6], 16 µg/mL; with Klebsiella pneumoniae [14] it was at most 0.12 µg/mL. Besides, the results for the ED90 with Acinetobacter baumannii [15], in the assay with Acinetobacter baumannii [16] and in the assay with Acinetobacter baumannii [17] were 52.3 mg/kg, 23.2 mg/kg and 52.3 mg/kg, respectively. Moreover, the ED50 was 23.2 mg/kg with Acinetobacter baumannii [15], under 23.2 mg/kg in the assay with Acinetobacter baumannii [16] (read-out: PD50) and 23.2 mg/kg in the assay on Acinetobacter baumannii [17] (read-out: PD50).
In the case of `NC(=O)[C@@H]1CC[C@@H]2CN1C(=O)N2OS(=O)(=O)[O-].[Na+]` [AVIBACTAM SODIUM], the K in the assay with Bacteria [18] was 1.4 10^-4/s; with Bacteria [19] it was 1.2 10^-5/s. For the same compound, the results for the T1/2 in the assay on Bacteria [20] and in the assay with Bacteria [24] were 16.7 h and 30.4 h, respectively. Further, the MIC in the assay with Acinetobacter baumannii [3] was 16 µg/mL; in the assay with Klebsiella pneumoniae [21], over 16 µg/mL; in the assay on Klebsiella pneumoniae [11] it was over 16 µg/mL; against Klebsiella pneumoniae [12], over 16 µg/mL; against Klebsiella pneumoniae [22], over 16 µg/mL; against Klebsiella pneumoniae [23], over 16 µg/mL. The compound also yielded an MIC in the assay with Klebsiella pneumoniae [13] of over 16 µg/mL.
Regarding `O.O=C(NC1CCNCC1)[C@@H]1CC[C@@H]2CN1C(=O)N2OS(=O)(=O)O` [RELEBACTAM], the MIC against Pseudomonas aeruginosa [25] is over 16 µg/mL.
Regarding `N#C[C@@H]1CC[C@@H]2CN1C(=O)N2OS(=O)(=O)[O-].[Na+]`, in assay [26], the Ki is 0.29 µM. Moreover, the K in the assay with Bacteria [19] is 9 10^-4/s. Also, the T1/2 came out at 0.217 h in the assay on Bacteria [20] and 0.483 h in the assay with Bacteria [24]. For the same compound, the Kd in assay [27] was found to be 0.0014 µM. In addition, the MIC was over 16 µg/mL in the assay with Pseudomonas aeruginosa [25]; over 16 µg/mL in the assay on Pseudomonas aeruginosa [5]; 0.25 µg/mL in the assay on Klebsiella pneumoniae [14]; 1 µg/mL in the assay with Acinetobacter baumannii [28]; 1 µg/mL in the assay with Acinetobacter baumannii [29]; 1 µg/mL in the assay on Acinetobacter baumannii [30]. The minimum inhibitory concentration (MIC) in the assay on Acinetobacter baumannii [31] is 64 µg/mL; with Acinetobacter baumannii [32] it was 256 µg/mL; with Acinetobacter baumannii [33], 1 µg/mL; with Acinetobacter baumannii [34], 0.5 µg/mL; in the assay with Acinetobacter baumannii [35], over 512 µg/mL; with Acinetobacter baumannii [36], 64 µg/mL. For the same compound, the figures for the ED90 in the assay on Acinetobacter baumannii [15], in the assay with Acinetobacter baumannii [37] and in the assay on Acinetobacter baumannii [38] were 23.7 mg/kg, 66.2 mg/kg and 49.4 mg/kg, respectively. The ED50 with Acinetobacter baumannii [15] turned out to be 16.3 mg/kg; in the assay with Acinetobacter baumannii [37] (read-out: PD50), 24.9 mg/kg; in the assay with Acinetobacter baumannii [38] (read-out: PD50), 24 mg/kg.
